Source: PubChem BioAssay
This is a sample that favours compounds with a hit; in the whole collection about 3% have one here.
Tn7 DDE FP – DD(E)-Tn7 binding inhibition, primary FP screen; actives 0.13% (n = 370,000); P02675; inhibition, % at 8.3 µM; FP displacement of FITC-Tn7 peptide from fibrin DD(E); 0% = median of compound wells per plate;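 active means inhibition above the mean of compounds falling within the control limits plus 3 SD of them, cut at about 14% in these data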;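 further: 0% = plate median of compound wells and 100% = 10 µM Aha-Tn7 peptide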
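Assay system: Human fibrin DD(E) protein | Medium: Tris buffer with calcium and detergent, pH 7.8 | Reagent: 0.1 µM fluorescent Tn7 | Compound dosing: Single point at 8.3 µM | Times: 10 min preincubation, 3 h with tracer, room temperature | Detection: Fluorescence polarization of the labelled Tn7 tracer | Controls: Aha-Tn7 high control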
KLK7 zymogen act – proKLK7 (human) activation, primary screen; P49862; purified proKLK7, EDANS-DABCYL substrate fluorescence; 100% is mature enzyme control, 0% vehicle; activation, % at 7 µM; actives 0.9% (n = 370,000); AID 652039;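 active means activation above the mean of all tested compounds plus 3 SD, computed per campaign excluding outliers beyond control limits, cut at about 13% in these data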
PLCb3 inh – inhibitors of human phospholipase C beta3 | Purified PLC-beta3, fluorogenic substrate, fluorescence | inhibition, % at 12.2 µM | actives 0.18% (n = 370,000) | AID 720704; in the data active means inhibition above about 11%;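 further: 0% = median of compound wells on plate and 100% = full blocker control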
NRP1-CendR mod – NRP-1/CendR interaction modulation | O14786 | FAM-RPARPAR peptide binding to NRP-1, fluorescence polarization | inhibition, % at 25 µM | actives 0.85% (n = 360,000) | AID 602438;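 active means inhibition or corrected inhibition above about 18%, plus a signal ratio from 0.5 to 1.5, limit read from the data, passing the limit was not always enough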
PLC-gamma1 inh – blocks human PLC-gamma1 enzyme activity | actives 0.84% (n = 370,000) | AID 720700 | purified PLC-gamma1, fluorogenic substrate, fluorescence | inhibition, % at 12.2 µM
DDE Tn6 FP inh – inhibitors of Tn6 peptide binding to human fibrin DD(E). P02675. inhibition, % at 8.3 µM. Fibrin DD(E) TRITC-Tn6 fluorescence polarization displacement. AID 720509. actives 0.21% (n = 370,000);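 active means inhibition above a per-campaign cutoff: mean of compounds within control limits plus 3 SD, cut at about 15% in these data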;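 further: 0% = median of all compound wells on the plate and 100% = blocking peptide control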
PLCg1 ctr – counter-screen for PLC-beta3 inhibitors: inhibitors of human PLC-gamma1; shares compounds with PLC-gamma1 inh; purified PLC-gamma1, fluorogenic substrate, fluorescence; inhibition, % at 12.3 µM; actives 3.1% (n = 3,300)
PLCbeta3 conf – confirmation of human PLC-beta3 inhibitors | shares compounds with PLC-gamma1 inh | purified PLC-beta3, fluorogenic substrate fluorescence | inhibition, % at 12.3 µM | actives 1% (n = 3,300) | AID 743261; in the data active means inhibition above about 11%
An asterisk follows results filed as active. Unless noted, no stated cut-off is given here; in the data, active means inhibition above about 9.5%; inactive means the rest.

How did CCCCCC(=O)NC(=S)Nc1ccc(Cl)cn1 do in these assays?
Tn7 DDE FP: -7.0; KLK7 zymogen act: 0.4; PLCb3 inh: 1.2; NRP1-CendR mod: 5.7; PLC-gamma1 inh: 10.3*; DDE Tn6 FP inh: -0.7; PLCg1 ctr: -5.4; PLCbeta3 conf: -5.5

How did COc1nc(Oc2ccc(C(=O)OCC(N)=O)cc2)nc(N(C)C)n1 do in these assays?
Tn7 DDE FP: 3.4; KLK7 zymogen act: 0.4; PLCb3 inh: 2.6; NRP1-CendR mod: 2.6; PLC-gamma1 inh: -1.3; DDE Tn6 FP inh: 4.2

Results for O=C(c1ccccc1)N1CCSC1=S ?
Tn7 DDE FP: 0.2; KLK7 zymogen act: -0.3; PLCb3 inh: 6.0; NRP1-CendR mod: 10.5; PLC-gamma1 inh: 8.1; DDE Tn6 FP inh: 7.3

Results for Cc1cnc(C(=O)OCC(=O)Nc2ccc(Cl)cc2)cn1 ?
Tn7 DDE FP: -4.1; KLK7 zymogen act: -0.2; PLCb3 inh: 5.2; NRP1-CendR mod: 3.6; PLC-gamma1 inh: 11.6*; DDE Tn6 FP inh: -1.0; PLCg1 ctr: -7.7; PLCbeta3 conf: -4.2

How did CC(=O)c1ccc(NC(=O)NC2CCCCN(Cc3ccc(Cl)cc3)C2=O)cc1 (configuration not stated) do in these assays?
Tn7 DDE FP: 0.7; KLK7 zymogen act: 0.3; PLCb3 inh: 0.6; PLC-gamma1 inh: 0.7; DDE Tn6 FP inh: 4.9

Results for COC(=O)[C@]1(C#N)CC(=O)N(Cc2ccc(Cl)cc2)[C@@H]1c1ccccc1 ?
Tn7 DDE FP: 1.8; KLK7 zymogen act: -0.3; PLCb3 inh: -0.8; PLC-gamma1 inh: -0.8; DDE Tn6 FP inh: -0.9

How did COC(=O)C1=C(C)N(Cc2cccc(C(F)(F)F)c2)C(=NCc2ccc(C(F)(F)F)cc2)NC1c1cccc(F)c1 (configuration not stated) do in these assays?
Tn7 DDE FP: -10.8; KLK7 zymogen act: 0.2; PLCb3 inh: 13.6*; PLC-gamma1 inh: 7.8; DDE Tn6 FP inh: -8.1; PLCg1 ctr: -6.0; PLCbeta3 conf: -3.8

How did COc1ccc(CN2C[C@]3(C=C(C)Cn4c(=O)n(-c5ccccc5)c(=O)n43)N(C(=O)OCc3ccccc3)C2=NC(=O)c2ccccc2)c(OC)c1 do in these assays?
Tn7 DDE FP: 2.0; KLK7 zymogen act: 0.5; PLCb3 inh: 2.9; PLC-gamma1 inh: 5.0; DDE Tn6 FP inh: -1.8

What do the screens show for `O=S(=O)(c1ccc(F)c(F)c1)N1CCN(Cc2ccc3c(c2)OCO3)CC1`?
Tn7 DDE FP: -3.0; KLK7 zymogen act: 0.7; PLCb3 inh: 4.2; NRP1-CendR mod: -9.1; PLC-gamma1 inh: 11.5*; DDE Tn6 FP inh: -9.5; PLCg1 ctr: -0.3; PLCbeta3 conf: 0.0

What do the screens show for `CCc1cc(=O)oc2cc(C)c(CN3CCCC3)c(O)c12`?
Tn7 DDE FP: -4.3; KLK7 zymogen act: -1.8; PLCb3 inh: -62.8; NRP1-CendR mod: -21.5; PLC-gamma1 inh: -32.4; DDE Tn6 FP inh: -6.4

Results for CCOC(=O)C1=C(C(C)=O)C(c2cccnc2)C(C#N)=C(N)O1 (configuration not stated) ?
Tn7 DDE FP: -6.0; KLK7 zymogen act: -1.4; PLCb3 inh: -23.0; NRP1-CendR mod: 3.3; PLC-gamma1 inh: -16.8; DDE Tn6 FP inh: 0.2

Results for O=C(c1ccc(S(=O)(=O)N2CCCCCC2)cc1)N1CCN(c2ccccc2F)CC1 ?
Tn7 DDE FP: 4.1; KLK7 zymogen act: 0.0; PLCb3 inh: -1.3; NRP1-CendR mod: 7.6; PLC-gamma1 inh: 12.3*; DDE Tn6 FP inh: 5.8; PLCg1 ctr: -3.9; PLCbeta3 conf: -1.3

How did C[C@H]1CN([C@@H](C)CO)C(=O)CCCn2nncc2CO[C@@H]1CN(C)C(=O)Nc1ccccc1F do in these assays?
Tn7 DDE FP: -1.2; KLK7 zymogen act: -0.2; PLCb3 inh: 1.5; PLC-gamma1 inh: 1.1; DDE Tn6 FP inh: 8.1

How did Cc1n[nH]c(C)c1S(=O)(=O)NCCc1ccccc1 do in these assays?
Tn7 DDE FP: -3.1; KLK7 zymogen act: 0.1; PLCb3 inh: 5.6; PLC-gamma1 inh: 4.7; DDE Tn6 FP inh: 10.5

How did O=C(Nc1ccccc1)Nc1nnc(Cc2ccccc2F)s1 do in these assays?
Tn7 DDE FP: 1.5; KLK7 zymogen act: 0.0; PLCb3 inh: 6.0; NRP1-CendR mod: -3.4; PLC-gamma1 inh: 4.9; DDE Tn6 FP inh: -3.1

What do the screens show for `COc1ccc(NC(=O)C(CCCCNC(=O)OC(C)(C)C)NC2(C(=O)NCCc3c[nH]c4ccccc34)CCCCC2)cc1` (configuration not stated)?
Tn7 DDE FP: -7.8; PLCb3 inh: 1.1; PLC-gamma1 inh: 0.4; DDE Tn6 FP inh: -3.3

How did Cc1cccc(C)c1Nc1ncnc2ccccc12 do in these assays?
Tn7 DDE FP: -7.3; KLK7 zymogen act: -0.8; PLCb3 inh: 0.4; NRP1-CendR mod: 1.9; PLC-gamma1 inh: 9.7*; DDE Tn6 FP inh: 5.5; PLCg1 ctr: -3.0; PLCbeta3 conf: -1.2

How did CN(C(=O)COC(=O)c1ccc2ccccc2n1)C1CCCCC1 do in these assays?
Tn7 DDE FP: -5.8; KLK7 zymogen act: 0.2; PLCb3 inh: 4.3; NRP1-CendR mod: -13.0; PLC-gamma1 inh: 10.4*; DDE Tn6 FP inh: -5.3; PLCg1 ctr: -5.4; PLCbeta3 conf: -0.9

What do the screens show for `Cn1cc(C2(c3c[nH]c4ccccc34)CCN(C(=O)OC(C)(C)C)CC2)c2ccccc21`?
Tn7 DDE FP: 7.3; KLK7 zymogen act: -0.9; PLCb3 inh: -0.8; PLC-gamma1 inh: 0.9; DDE Tn6 FP inh: 4.5

How did CC(=O)Nc1ccc(S(=O)(=O)NCC2CCC(C(=O)N3CCCCC3)CC2)cc1 (configuration not stated) do in these assays?
Tn7 DDE FP: 2.6; KLK7 zymogen act: 0.1; PLCb3 inh: -7.5; NRP1-CendR mod: 5.3; PLC-gamma1 inh: 9.9*; DDE Tn6 FP inh: 2.2; PLCg1 ctr: -3.7; PLCbeta3 conf: -3.0

How did CS(=O)(=O)N1CCN(c2ccccc2NC(=O)c2ccc([N+](=O)[O-])o2)CC1 do in these assays?
Tn7 DDE FP: -3.5; KLK7 zymogen act: -0.3; PLCb3 inh: 2.4; NRP1-CendR mod: -6.7; PLC-gamma1 inh: 9.9*; DDE Tn6 FP inh: 0.8; PLCg1 ctr: 3.4; PLCbeta3 conf: 0.6

What do the screens show for `COC(=O)C1=C(C)N(Cc2cccc(C(F)(F)F)c2)C(=NCc2ccc(C(F)(F)F)cc2)NC1c1ccc(C(F)(F)F)cc1` (configuration not stated)?
Tn7 DDE FP: -6.2; KLK7 zymogen act: -0.5; PLCb3 inh: 7.8; PLC-gamma1 inh: 12.8*; DDE Tn6 FP inh: -7.2; PLCg1 ctr: 5.3; PLCbeta3 conf: 4.7

What do the screens show for `Cc1cc(NC(=O)COC(=O)CNC(=O)c2cccs2)c([N+](=O)[O-])cc1C`?
Tn7 DDE FP: -4.6; KLK7 zymogen act: 0.4; PLCb3 inh: -5.8; NRP1-CendR mod: -8.4; PLC-gamma1 inh: -3.2; DDE Tn6 FP inh: 0.4

How did CCN(CC)CCn1c(NCc2ccco2)nc2ccccc21 do in these assays?
Tn7 DDE FP: -1.0; KLK7 zymogen act: 0.3; PLCb3 inh: -1.6; NRP1-CendR mod: 7.2; PLC-gamma1 inh: -1.4; DDE Tn6 FP inh: -0.1
